Key:
Assay type in all cases: binding
PRMT1-SAH complex [1] = target: T1, PRMT1-SAH complex (Rattus norvegicus, UniProt Q63009); experiment: Stopped-flow association with PRMT1-SAH
Summary of the method: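 His-tagged rat PRMT1 expressed in E. coli and Ni-resin purified. PRMT1 (2, 4, 6 μM) was preincubated with 100 μM SAH, then rapidly mixed with 0.4 μM fluorescein-labelled H4 peptide. Fluorescence quench read at ex 495 nm, 510 nm long-pass emission; 4–6 shots averaged. Traces fit double-exponential; kobs versus PRMT1 fit to two-step model for k1, k−1, k2, k−2.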

PRMT1-SAH complex [2] = target: T1, PRMT1-SAH complex; experiment: Stopped-flow dissociation from PRMT1-SAH; conditions: 100 μM SAH
Summary of the method: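 Trapping experiment using rat His-PRMT1. 0.4 μM fluorescein-labelled H4 peptide (H4FLme1 or H4FLme2) was premixed with 2 μM PRMT1 and 100 μM SAH, then rapidly mixed with 50 μM unlabelled H4(1–20). Fluorescence recovery read at ex 495 nm, 510 nm long-pass emission; 4–6 injections averaged; double-exponential fit.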

PRMT1 = PRMT1 (Rattus norvegicus, UniProt Q63009); experiment: Stopped-flow dissociation from PRMT1; conditions: compared with second phase in methylation course
Sequence of PRMT1 (Q63009 whole entry): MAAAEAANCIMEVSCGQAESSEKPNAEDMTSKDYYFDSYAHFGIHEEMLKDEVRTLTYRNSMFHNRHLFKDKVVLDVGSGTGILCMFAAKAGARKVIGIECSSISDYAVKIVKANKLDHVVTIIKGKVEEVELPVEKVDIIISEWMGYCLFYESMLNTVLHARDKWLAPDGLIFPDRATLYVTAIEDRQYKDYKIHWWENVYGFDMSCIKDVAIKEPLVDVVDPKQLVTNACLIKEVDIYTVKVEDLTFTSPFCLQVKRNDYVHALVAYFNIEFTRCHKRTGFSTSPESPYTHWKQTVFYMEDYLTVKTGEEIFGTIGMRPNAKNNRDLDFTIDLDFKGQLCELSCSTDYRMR

T1 sequence (Q63009 whole entry, one chain of several): as the sequence (Q63009 whole entry) above

Observed first-order rate constant for binding (kobs) (PRMT1-SAH complex [1]; 2 μM PRMT1 in presence of the cofactor) [s⁻¹]	Association rate constant with PRMT1-SAH relative to apo PRMT1 (PRMT1-SAH complex [1]; 100 μM SAH)	k2 + k−2 (plateau of the slow phase) (PRMT1-SAH complex [1]; two-step binding model (eq 5), 100 μM SAH, 30°C) [s⁻¹]	koff from PRMT1-SAH relative to apo-PRMT1 (PRMT1-SAH complex [2])	Dissociation rate constant relative to slow-phase (methylation) rate constants (PRMT1)	Substance
248 ± 3	two-fold higher	36 ± 2	about three-fold lower	several thousand-fold larger	Ac-SGRme1GKGGKGDpr(FL)GKGGAKRHRK [H4FLme1]
–	–	–	–	several thousand-fold larger	Ac-SGRme2GKGGKGDpr(FL)GKGGAKRHRK [H4FLme2]
